Columns and labels:
[1] = biological target: Histone deacetylase 1 (Homo sapiens, UniProt Q13547); assay: Inhibition of HDAC1 (unknown origin) using fluorogenic tetrapeptide RHKK(Ac) substrate by fluorescence assay
[2] = biological target: T1, Histone deacetylase 8 (Homo sapiens, UniProt Q9BY41); assay: Inhibition of HDAC8 (unknown origin) using fluorogenic tetrapeptide RHK(Ac)K(Ac) substrate by fluorescence assay
T1 sequence (Q9BY41 whole entry): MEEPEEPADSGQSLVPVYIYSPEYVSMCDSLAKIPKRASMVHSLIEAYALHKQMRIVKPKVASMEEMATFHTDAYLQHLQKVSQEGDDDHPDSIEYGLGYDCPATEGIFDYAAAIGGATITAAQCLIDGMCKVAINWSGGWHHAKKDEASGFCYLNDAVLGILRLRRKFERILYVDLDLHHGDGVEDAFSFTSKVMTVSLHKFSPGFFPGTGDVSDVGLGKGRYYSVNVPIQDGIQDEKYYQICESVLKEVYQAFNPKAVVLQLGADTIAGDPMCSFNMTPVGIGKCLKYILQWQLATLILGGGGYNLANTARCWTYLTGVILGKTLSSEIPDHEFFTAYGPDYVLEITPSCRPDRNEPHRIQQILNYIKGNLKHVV

[3] = biological target: T2, Polyamine deacetylase HDAC10 (Homo sapiens, UniProt Q969S8); assay: Inhibition of HDAC10 (unknown origin) using fluorogenic tetrapeptide RHKK(Ac) substrate by fluorescence assay
T2 sequence (Q969S8 whole entry): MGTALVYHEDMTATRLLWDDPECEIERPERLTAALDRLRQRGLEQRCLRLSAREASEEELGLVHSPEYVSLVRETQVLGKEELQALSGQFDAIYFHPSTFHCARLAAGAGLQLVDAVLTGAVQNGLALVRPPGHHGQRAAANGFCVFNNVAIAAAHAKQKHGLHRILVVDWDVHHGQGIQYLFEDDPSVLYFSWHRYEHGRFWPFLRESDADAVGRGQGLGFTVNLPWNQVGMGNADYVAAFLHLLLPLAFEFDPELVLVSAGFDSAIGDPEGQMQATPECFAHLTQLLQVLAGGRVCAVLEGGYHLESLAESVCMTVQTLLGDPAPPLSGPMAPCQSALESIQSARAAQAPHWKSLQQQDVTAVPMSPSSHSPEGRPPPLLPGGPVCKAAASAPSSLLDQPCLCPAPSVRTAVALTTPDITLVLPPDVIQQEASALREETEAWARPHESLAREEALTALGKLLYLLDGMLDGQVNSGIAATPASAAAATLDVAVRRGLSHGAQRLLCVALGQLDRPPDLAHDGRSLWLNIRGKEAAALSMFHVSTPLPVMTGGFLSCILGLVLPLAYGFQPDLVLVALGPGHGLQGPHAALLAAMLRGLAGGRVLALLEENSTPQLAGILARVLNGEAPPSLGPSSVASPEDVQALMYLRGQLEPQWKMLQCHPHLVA

[4] = biological target: T3, Histone deacetylase 11 (Homo sapiens, UniProt Q96DB2); assay: Inhibition of HDAC11 (unknown origin) using fluorogenic tetrapeptide RHKK(Ac) substrate by fluorescence assay
T3 sequence (Q96DB2 whole entry): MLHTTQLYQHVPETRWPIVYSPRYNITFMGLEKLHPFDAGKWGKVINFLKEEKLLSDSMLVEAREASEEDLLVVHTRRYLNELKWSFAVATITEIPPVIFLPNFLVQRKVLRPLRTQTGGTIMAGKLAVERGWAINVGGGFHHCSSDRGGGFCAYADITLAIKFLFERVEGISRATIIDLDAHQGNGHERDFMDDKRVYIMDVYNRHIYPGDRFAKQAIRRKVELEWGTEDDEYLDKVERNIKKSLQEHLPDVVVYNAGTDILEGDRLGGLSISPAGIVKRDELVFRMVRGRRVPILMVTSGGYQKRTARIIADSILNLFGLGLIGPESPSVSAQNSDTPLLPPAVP

[5] = Efflux ratio of permeability from apical to basolateral side to basolateral to apical side of human Caco2 cells; format: ADME, cell-based; conditions: caco-2
In short: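 Caco-2 monolayers; the efflux ratio is flux in the apical-to-basolateral direction over flux in the basolateral-to-apical direction. Means of at least three experiments.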

[6] = Antitumor activity against human HCT116 cells xenografted in athymic nude mouse assessed as tumor volume inhibition at 100 mg/kg, po qd for 5 days a week for 3 weeks; format: functional; conditions: HCT-116
In short: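 Female athymic nude mice, 5–6 weeks old, were inoculated sc in the right flank with 5 × 10⁶ exponentially growing tumor cells per 100 μL. Oral dosing once daily began 3 days after tumor injection, in Solutol HS15 diluted 1/20 in water. Tumor volume inhibition was calculated as TVI% = 100 − [(mean TV treated/mean TV control) × 100].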

[7] = test system: Mus musculus; assay: Toxicity in human HCT116 cells xenografted athymic nude mouse assessed as body weight loss at 100 mg/kg, po qd for 5 days a week for 3 weeks; format: organism-based, HCT-116; parameters: dose 100 mg/kg, route oral; conditions: in vivo
In short: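 Nude mice (female, athymic, 5–6 weeks) carried sc right-flank xenografts of 5 × 10⁶ cells per 100 μL. Oral treatment once daily started 3 days after inoculation.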

[8] = biological target: T4, Cholecystokinin receptor type A (Homo sapiens) (UniProt P32238); assay: Inhibition of human CCK1 at 10 uM by radioligand displacement assay
T4 sequence (whole entry): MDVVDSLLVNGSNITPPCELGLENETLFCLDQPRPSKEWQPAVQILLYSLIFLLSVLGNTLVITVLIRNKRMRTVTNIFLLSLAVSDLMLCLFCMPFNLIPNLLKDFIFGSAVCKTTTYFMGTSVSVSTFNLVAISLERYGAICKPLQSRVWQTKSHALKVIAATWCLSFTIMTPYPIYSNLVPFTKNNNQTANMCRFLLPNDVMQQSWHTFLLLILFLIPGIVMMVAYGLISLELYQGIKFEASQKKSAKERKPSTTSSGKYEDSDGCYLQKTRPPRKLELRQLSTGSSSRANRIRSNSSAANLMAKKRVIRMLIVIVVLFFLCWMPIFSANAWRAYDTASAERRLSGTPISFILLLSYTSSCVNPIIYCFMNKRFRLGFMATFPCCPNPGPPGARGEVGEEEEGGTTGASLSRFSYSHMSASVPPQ
In short: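 Tested at 10⁻⁵ M within a 40-target panel of receptors, ion channels and enzymes. Read-out was percent displacement of a radiolabeled reference ligand.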

Histone deacetylase 1, sequence (Q13547 whole entry): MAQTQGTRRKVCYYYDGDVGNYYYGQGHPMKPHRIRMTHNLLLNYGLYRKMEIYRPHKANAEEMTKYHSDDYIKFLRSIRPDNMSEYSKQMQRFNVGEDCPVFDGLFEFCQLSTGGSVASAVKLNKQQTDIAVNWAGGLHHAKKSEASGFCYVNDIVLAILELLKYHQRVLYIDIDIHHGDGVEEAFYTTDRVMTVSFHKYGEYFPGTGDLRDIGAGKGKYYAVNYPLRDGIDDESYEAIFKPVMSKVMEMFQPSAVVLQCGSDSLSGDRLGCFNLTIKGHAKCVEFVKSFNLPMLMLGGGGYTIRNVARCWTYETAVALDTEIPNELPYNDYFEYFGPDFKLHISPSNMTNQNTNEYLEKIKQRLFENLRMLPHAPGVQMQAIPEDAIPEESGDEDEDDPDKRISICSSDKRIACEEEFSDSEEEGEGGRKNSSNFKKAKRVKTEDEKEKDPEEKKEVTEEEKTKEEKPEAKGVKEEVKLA

O=C1CC[C@@H](C(=O)N[C@H](CCCCCS)C(=O)Nc2ccccc2)N1
IC50 [1]: 0.013 µM
IC50 [2]: 0.281 µM
IC50 [3]: 0.011 µM
IC50 [4]: 0.014 µM
Ratio [5]: 5.2
inhibition in vivo at 100 mg/kg [6]: 27%
Activity [7]: 3%
inhibition [8]: 45%

From ChEMBL document CHEMBL3352570, “ST7612AA1, a thioacetate-ω(γ-lactam carboxamide) derivative selected from a novel generation of oral HDAC inhibitors” (J Med Chem, 2014)
